In ChEMBL document CHEMBL1122395, “Tetracyclic chromophoric analogues of actinomycin D: synthesis, structure elucidation and interconvertibility from one form to another, antitumor activity, and structure-activity relationships” (1983):
In brackets after ≈: the same amount, converted by molar mass.

Experiments:
[1] = tested on: CCRF-CEM; assay: Growth inhibitory activity against human lymphoblastic leukemia cells(CCRF-CEM); format: functional; details: read-out: ID50 (the source's name)
Outline: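 Log-phase human lymphoblastic leukemia CCRF-CEM cells grown in suspension culture. Compounds dissolved in Me2SO, final growth medium contained 5% Me2SO. Test solutions kept at 0-4 °C, protected from light, homogeneity checked by HPLC before testing. ID50 reported in ng/mL.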

[2] = organism: Mus musculus; assay: Male CDF1 hybrid treated mice out of seven which survived over 60 days after the treatment.; format: functional
Outline: (§1)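 Male CDF1 mice, seven per group, given 10^6 P388 cells ip on day 0. Drugs were given ip in 10% Me2SO-saline on days 1, 5 and 9, with solutions kept at 0-4 °C, protected from light and checked for homogeneity by HPLC. A range of doses was run and the optimal nontoxic dose reported. Read-outs were median survival time, percent increase in life span, and cures (over-60-day survivors, average of two experiments).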

[3] = tested on: P388; assay: Percent increase in life span observed in P-388 cells infected male CDF1 hybrid mice after intraperitoneal administration at 1200 ug/kg optimal dose; format: functional, Mus musculus; outline: as §1
[4] = tested on: P388; assay: Median survival time observed in P-388 cells infected male CDF1 hybrid mice after intraperitoneal administration at 1200 ug/kg optimal dose; format: functional, Mus musculus; outline: as §1
[5] = tested on: P388; assay: Percent increase in life span observed in P-388 cells infected male CDF1 hybrid mice after intraperitoneal administration at 600 ug/kg optimal dose; format: functional, Mus musculus; outline: as §1
[6] = tested on: P388; assay: Median survival time observed in P-388 cells infected male CDF1 hybrid mice after intraperitoneal administration at 600 ug/kg optimal dose; format: functional, Mus musculus; outline: as §1
[7] = tested on: Nucleic Acid; assay: (§2) Melting temperature of DNA-drug complex minus melting temperature of purified calf-thymus DNA; format: functional; details: Bos taurus
Outline: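 Calf-thymus DNA, purified. ΔTm is the Tm of the DNA-drug complex minus the Tm of DNA alone. Medium was 0.01 M phosphate buffer, pH 7.0, with EDTA.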

[8] = tested on: P388; assay: Percent increase in life span observed in P-388 cells infected male CDF1 hybrid mice after intraperitoneal administration at 750 ug/kg optimal dose; format: functional, Mus musculus; outline: as §1
[9] = tested on: P388; assay: Median survival time observed in P-388 cells infected male CDF1 hybrid mice after intraperitoneal administration at 750 ug/kg optimal dose; format: functional, Mus musculus; outline: as §1
[10] = tested on: P388; assay: Percent increase in life span observed in P-388 cells infected male CDF1 hybrid mice after intraperitoneal administration at 1800 ug/kg optimal dose; format: functional, Mus musculus; outline: as §1
[11] = tested on: P388; assay: Median survival time observed in P-388 cells infected male CDF1 hybrid mice after intraperitoneal administration at 1800 ug/kg optimal dose; format: functional, Mus musculus; outline: as §1
[12] = tested on: P388; assay: Percent increase in life span observed in P-388 cells infected male CDF1 hybrid mice after intraperitoneal administration at 900 ug/kg optimal dose; format: functional, Mus musculus; outline: as §1
[13] = tested on: P388; assay: Median survival time observed in P-388 cells infected male CDF1 hybrid mice after intraperitoneal administration at 900 ug/kg optimal dose; format: functional, Mus musculus; outline: as §1
[14] = tested on: Nucleic Acid; assay: as §2; format: functional; details: Bos taurus; remark: listed apart in the source

For `Cc1ccc(C(=O)N[C@@H]2C(=O)N[C@H](C(C)C)C(=O)N3CCC[C@H]3C(=O)N(C)CC(=O)N(C)[C@@H](C(C)C)C(=O)O[C@@H]2C)c2c1Oc1c(c(C(=O)N[C@@H]3C(=O)N[C@H](C(C)C)C(=O)N4CCC[C@H]4C(=O)N(C)CC(=O)N(C)[C@@H](C(C)C)C(=O)O[C@@H]3C)c3nc(-c4ccc(Cl)cc4Cl)c(=O)oc3c1C)N2`, the IC50 [1] was 3.2 µg/mL (≈ 2.22 µM), the Cures [2] was 0 and the ILS [3] was 155%. For the same compound, the MST [4] was 28 days.
With `Cc1ccc(C(=O)N[C@@H]2C(=O)N[C@H](C(C)C)C(=O)N3CCC[C@H]3C(=O)N(C)CC(=O)N(C)[C@@H](C(C)C)C(=O)O[C@@H]2C)c2c1Oc1c(c(C(=O)N[C@@H]3C(=O)N[C@H](C(C)C)C(=O)N4CCC[C@H]4C(=O)N(C)CC(=O)N(C)[C@@H](C(C)C)C(=O)O[C@@H]3C)c3nc(-c4cccc(Cl)c4)c(=O)oc3c1C)N2` the IC50 [1] was 1.6 µg/mL (≈ 1.14 µM), the Cures [2] was 0 and the ILS [5] was 164%. For the same compound, the MST [6] was 29 days.
In the case of `Cc1nc2c(C(=O)N[C@H]3C(=O)N[C@H](C(C)C)C(=O)N4CCC[C@H]4C(=O)N(C)CC(=O)N(C)[C@@H](C(C)C)C(=O)O[C@H]3C)c3c(c(C)c2o1)Oc1c(C)ccc(C(=O)N[C@@H]2C(=O)N[C@H](C(C)C)C(=O)N4CCC[C@H]4C(=O)N(C)CC(=O)N(C)[C@@H](C(C)C)C(=O)O[C@@H]2C)c1N3`, the ΔTm [7] is reported as 0 °C.
Compound `Cc1nc2c(C(=O)N[C@H]3C(=O)N[C@H](C(C)C)C(=O)N4CCC[C@H]4C(=O)N(C)CC(=O)N(C)[C@@H](C(C)C)C(=O)O[C@H]3C)c3nc4c(C(=O)N[C@@H]5C(=O)N[C@H](C(C)C)C(=O)N6CCC[C@H]6C(=O)N(C)CC(=O)N(C)[C@@H](C(C)C)C(=O)O[C@@H]5C)cc(=O)c(C)c-4oc3c(C)c2o1` has a ΔTm [7] of 1 °C.
`Cc1c2oc3c(C)c4oc(-c5ccccc5)nc4c(C(=O)N[C@@H]4C(=O)N[C@H](C(C)C)C(=O)N5CCC[C@H]5C(=O)N(C)CC(=O)N(C)[C@@H](C(C)C)C(=O)O[C@@H]4C)c3nc-2c(C(=O)N[C@@H]2C(=O)N[C@H](C(C)C)C(=O)N3CCC[C@H]3C(=O)N(C)CC(=O)N(C)[C@@H](C(C)C)C(=O)O[C@@H]2C)cc1=O` showed an IC50 [1] of 0.31 µg/mL (≈ 0.228 µM), a Cures [2] of 2 and an ILS [8] of 300%. It also gave an MST [9] of 44 days.
With `Cc1ccc(C(=O)N[C@@H]2C(=O)N[C@H](C(C)C)C(=O)N3CCC[C@H]3C(=O)N(C)CC(=O)N(C)[C@@H](C(C)C)C(=O)O[C@@H]2C)c2c1Oc1c(c(C(=O)N[C@@H]3C(=O)N[C@H](C(C)C)C(=O)N4CCC[C@H]4C(=O)N(C)CC(=O)N(C)[C@@H](C(C)C)C(=O)O[C@@H]3C)c3nc(-c4ccc(Cl)cc4)c(=O)oc3c1C)N2` the IC50 [1] was 1.6 µg/mL (≈ 1.14 µM), the Cures [2] was 0 and the ILS [5] was 164%. The MST [6] was 29 days.
`Cc1ccc(C(=O)N[C@@H]2C(=O)N[C@H](C(C)C)C(=O)N3CCC[C@H]3C(=O)N(C)CC(=O)N(C)[C@@H](C(C)C)C(=O)O[C@@H]2C)c2c1Oc1c(c(C(=O)N[C@@H]3C(=O)N[C@H](C(C)C)C(=O)N4CCC[C@H]4C(=O)N(C)CC(=O)N(C)[C@@H](C(C)C)C(=O)O[C@@H]3C)c3nc(-c4c(F)c(F)c(F)c(F)c4F)c(=O)oc3c1C)N2` was tested, and the IC50 [1] was 0.64 µg/mL (≈ 0.438 µM), the Cures [2] was 1 and the ILS [10] was 186%. It also gave an MST [11] of 31.5 days.
In the case of `Cc1ccc(C(=O)N[C@@H]2C(=O)N[C@H](C(C)C)C(=O)N3CCC[C@H]3C(=O)N(C)CC(=O)N(C)[C@@H](C(C)C)C(=O)O[C@@H]2C)c2c1Oc1c(c(C(=O)N[C@@H]3C(=O)N[C@H](C(C)C)C(=O)N4CCC[C@H]4C(=O)N(C)CC(=O)N(C)[C@@H](C(C)C)C(=O)O[C@@H]3C)c3nc(-c4ccccc4)oc3c1C)N2`, the IC50 [1] is reported as 9 µg/mL (≈ 6.7 µM), the Cures [2] is reported as 0 and the ILS [12] is reported as 109%. For the same compound, the MST [13] was 23 days.
`Cc1c2oc3c(C)c(O)c(N)c(C(=O)N[C@H]4C(=O)N[C@@H](C(C)C)C(=O)N5CCC[C@H]5C(=O)N(C)CC(=O)N(C)[C@H](C(C)C)C(=O)O[C@H]4C)c3nc-2c(C(=O)N[C@@H]2C(=O)N[C@H](C(C)C)C(=O)N3CCC[C@@H]3C(=O)N(C)CC(=O)N(C)[C@@H](C(C)C)C(=O)O[C@@H]2C)cc1=O` was tested, and the ΔTm [14] was 6.7 °C.
